Test results: ChEMBL document CHEMBL2384980, “Development of cell-active non-peptidyl inhibitors of cysteine cathepsins” (Bioorg Med Chem, 2013)
pKi: −log10 of the molar value. Activity calls are given as the source filed them. The rule behind the calls is not given here.

What was measured:
Cathepsin B [1] = target: T1, Cathepsin B (Homo sapiens, UniProt P07858); test: Time dependent inhibition of human liver cathepsin B using Z-RR-para-nitroanilide as substrate at 500 uM
How it was run: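 Screening: human liver cathepsin B (175 nM) activated in 100 mM sodium phosphate pH 6.0, 5 mM DTT, 1 mM EDTA, incubated with 500 µM inhibitor (5% DMSO) at 30 °C for 10 min; aliquot diluted 17.5-fold into 3 mM Z-RR-pNA, residual activity from initial rates at 405 nm.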

Cathepsin B [2] = target: T1, Cathepsin B; test: Inhibition of human liver cathepsin B
How it was run: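 Human liver cathepsin B (175 nM final) activated 10 min in 100 mM sodium phosphate pH 6.0 with 5 mM DTT, 1 mM Na2EDTA, then incubated with inhibitor (5% DMSO) at 30 °C under pseudo-first-order conditions. Aliquots diluted 17.5-fold into 3 mM Z-RR-pNA; initial rates read at 405 nm. Screening used 500 µM inhibitor with residual activity after 10 min.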

MDA-MB-231 [3] = test: Inhibition of cathepsin in human MDA-MB-231 cells assessed as decrease in cell migratory behavior after 6 hrs by microscopic analysis; format: cell-based
How it was run: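 MDA-MB-231 cells plated as concentric circles through a sedimentation manifold on BSA-coated glass slide; after manifold removal, treated with 0.05% DMSO or inhibitor (10 and 20 µM) for 6 h at 37 °C. Images at t0 and t6; motility taken as change in total area (µm2), mean ± S.D. of triplicates.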

[4] = target: Cathepsin S (Homo sapiens) (UniProt P25774); test: Inhibition of cathepsin S in human MDA-MB-231 cells assessed as increase in E-cadherin levels at 1 to 5 uM after 30 mins by Western blotting analysis; format: cell-based
Cathepsin B [5] = target: T1, Cathepsin B; test: Inhibition of cathepsin B in human MDA-MB-231 cells assessed as increase in E-cadherin levels at 1 to 5 uM after 30 mins by Western blotting analysis; format: cell-based
MDA-MB-231 [6] = test: Inhibition of cathepsin in human MDA-MB-231 cells assessed as change in cellular morphology at 20 uM by microscopic analysis; format: cell-based
[7] = target: Cathepsin S (Homo sapiens) (UniProt P25774); test: Inhibition of cathepsin S in human MDA-MB-231 cells assessed as increase in E-cadherin levels after 20 mins by immunofluorescence assay; format: cell-based
How it was run: (§1)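 MDA-MB-231 cells (IMDM, 10% FBS, 37 °C, 5% CO2) on glass coverslips 24 h, treated 20 min at 37 °C with vehicle (0.1% DMSO) or inhibitor. Fixed in 3.7% PFA, permeabilized, blocked, mouse anti-E-cadherin (1:100) overnight at 4 °C, then Alexa 594 secondary, Hoechst nuclei. Mean peripheral fluorescence intensity, 28 cells per condition, three independent experiments.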

Cathepsin B [8] = target: T1, Cathepsin B; test: Inhibition of cathepsin B in human MDA-MB-231 cells assessed as increase in E-cadherin levels after 20 mins by immunofluorescence assay; format: cell-based; how it was run: as §1
Cathepsin B [9] = target: T1, Cathepsin B; test: Inhibition of cathepsin B in human MDA-MB-231 cells using Z-RR-AMC as substrate preincubated for 20 mins prior to substrate addition measured after 10 mins by confocal microscopic analysis; format: cell-based
How it was run: (§2)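 Live-cell confocal imaging of MDA-MB-231 cells on poly-D-lysine glass dishes in phenol-red-free medium with 15 mM HEPES plus Oxyrase/10 mM lactate. Cells treated with 0.1% DMSO or inhibitor 20 min at 37 °C, then Z-RR-AMC (25 µM final) for 10 min. […]; average whole-cell fluorescence, 8-10 cells per experiment, three independent experiments.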

[10] = Half life of the compound at 2.5 mM at pH 7.4 by NMR spectrophotometric analysis; format: physicochemical
How it was run: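 Hydrolytic stability by NMR: stock in deuterated DMSO added to deuterated phosphate buffer, pH 7.4 (D2O), final 2.5 mM, pseudo-first order. Spectra recorded at intervals; integrations of starting and final species compared, data fitted to single exponential decay, t1/2 = 0.693/k.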

Cathepsin B [11] = target: T1, Cathepsin B; test: Inhibition of cathepsin B in human MDA-MB-231 cells using Z-RR-AMC as substrate at 20 uM preincubated for 20 mins prior to substrate addition measured after 10 mins by confocal microscopic analysis; format: cell-based; how it was run: as §2
[12] = target: T2, Tyrosine-protein phosphatase non-receptor type 1 (Homo sapiens) (UniProt P18031); test: Inhibition of human PTP1B
T2 sequence (whole entry): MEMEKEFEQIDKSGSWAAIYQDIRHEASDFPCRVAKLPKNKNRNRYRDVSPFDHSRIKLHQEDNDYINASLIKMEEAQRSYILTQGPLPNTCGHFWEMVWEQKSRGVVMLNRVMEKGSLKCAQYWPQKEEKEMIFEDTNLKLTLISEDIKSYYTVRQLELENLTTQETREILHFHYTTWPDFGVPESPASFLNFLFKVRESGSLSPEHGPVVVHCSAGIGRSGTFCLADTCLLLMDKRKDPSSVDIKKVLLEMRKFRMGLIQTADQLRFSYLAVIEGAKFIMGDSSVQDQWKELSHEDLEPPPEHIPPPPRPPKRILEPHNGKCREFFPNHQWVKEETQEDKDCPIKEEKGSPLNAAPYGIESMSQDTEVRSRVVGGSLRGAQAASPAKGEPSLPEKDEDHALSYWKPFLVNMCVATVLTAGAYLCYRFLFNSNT

Trypsin (Homo sapiens) = Trypsin (Homo sapiens) (UniProt P07477+P07478+P35030); test: Inhibition of trypsin (unknown origin) using N-alpha-benzoyl-DL-arginine-p-nitroanilide as substrate; format: protein assay
How it was run: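 Trypsin freshly prepared in 1 mM HCl, pre-activated (190–200 U/µl final), inhibitor added; aliquots at intervals into 67 mM sodium phosphate with 3 mM BAPNA, initial rate at 410 nm. Time-dependent inhibition examined up to 1 mM over 1 h.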

[13] = target: T3, Cathepsin G (Homo sapiens) (UniProt P08311); test: Inhibition of human cathepsin G using Suc-AAPF-pNA as substrate
T3 sequence (whole entry): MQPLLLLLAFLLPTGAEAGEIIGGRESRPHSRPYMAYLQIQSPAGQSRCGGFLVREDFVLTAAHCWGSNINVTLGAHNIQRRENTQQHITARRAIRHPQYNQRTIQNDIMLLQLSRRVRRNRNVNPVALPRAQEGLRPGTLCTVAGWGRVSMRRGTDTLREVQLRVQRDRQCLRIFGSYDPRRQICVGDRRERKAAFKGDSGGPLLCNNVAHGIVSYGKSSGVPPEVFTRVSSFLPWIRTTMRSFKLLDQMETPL
How it was run: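 Human cathepsin G (7.66 nM final) activated 15 min in 20 mM Tris-HCl pH 7.4, 500 mM NaCl; inhibitor added, aliquots at intervals into buffer with 3.4 mM Suc-AAPF-pNA. Time-dependent inhibition examined up to 1 mM over 1 h.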

[14] = target: Cathepsin D (Homo sapiens) (UniProt P07339); test: Inhibition of human cathepsin D using Mca-Gly-Lys-Pro-Ile-Leu-Phe-Phe-Arg-Leu-Lys(Dnp)-D-Arg-NH2 as substrate
[15] = target: Cathepsin S (Homo sapiens) (UniProt P25774); test: Inhibition of human cathepsin S using Z-VVR-AMC as substrate
How it was run: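 Human cathepsin S (134.6 nM final) activated 10 min in 100 mM potassium phosphate pH 6.5, 5 mM DTT, 5 mM EDTA; inactivated with inhibitor at 75 µM. Aliquots at intervals into buffer (8% DMSO) with 250 µM Z-VVR-AMC, Ex/Em 365/440 nm. Second-order constant = kobs/[I].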

[16] = target: T4, Cathepsin F (Homo sapiens) (UniProt Q9UBX1); test: Inhibition of human cathepsin F using Z-FR-AMC as substrate
T4 sequence (whole entry): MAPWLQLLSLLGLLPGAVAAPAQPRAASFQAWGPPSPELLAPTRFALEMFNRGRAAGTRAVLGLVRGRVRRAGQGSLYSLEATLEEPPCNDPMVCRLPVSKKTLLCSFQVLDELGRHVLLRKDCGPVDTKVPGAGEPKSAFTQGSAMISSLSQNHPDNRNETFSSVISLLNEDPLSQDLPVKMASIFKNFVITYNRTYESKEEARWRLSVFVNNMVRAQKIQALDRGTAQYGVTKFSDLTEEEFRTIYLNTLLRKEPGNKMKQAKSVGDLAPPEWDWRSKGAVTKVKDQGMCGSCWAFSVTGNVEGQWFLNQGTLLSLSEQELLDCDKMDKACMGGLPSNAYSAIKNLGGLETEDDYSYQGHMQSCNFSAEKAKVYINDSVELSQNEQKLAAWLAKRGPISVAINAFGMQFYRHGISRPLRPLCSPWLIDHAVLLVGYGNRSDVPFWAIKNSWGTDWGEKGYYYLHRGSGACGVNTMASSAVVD
How it was run: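 Human cathepsin F (10.8 nM final) activated 10 min at 25 °C in 50 mM potassium phosphate pH 6.5, 2.5 mM DTT, 2.5 mM EDTA, 1.0 mg/ml BSA; inhibitor added, aliquots at intervals into assay with 3 µM Z-FR-AMC at 25 °C. Second-order constant = kobs divided by inhibitor concentration.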

Cathepsin B [17] = target: T1, Cathepsin B; test: Inhibition of human liver cathepsin B using Z-RR-para-nitroanilide as substrate
How it was run: (§3)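 Human liver cathepsin B (175 nM final) activated 10 min in 100 mM sodium phosphate pH 6.0, 5 mM DTT, 1 mM EDTA; inhibitor added (5% DMSO, pseudo-first order) at 30 °C. Aliquots diluted 17.5-fold into assay with 3 mM Z-RR-pNA; initial rates at 405 nm give residual activity over time.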

Cathepsin B [18] = target: T1, Cathepsin B; test: Inhibition of human liver cathepsin B in presence of azide ion
Cathepsin B [19] = target: T1, Cathepsin B; test: Irreversible inhibition of human liver cathepsin B after 10 mins by mass spectrophotometric analysis
How it was run: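 Activated cathepsin B incubated with inhibitor (800 µM) or 5% DMSO control for 10 min under kinetic-study conditions; samples mixed 1:9 with saturated α-cyano-4-hydroxycinnamic acid and analysed by MALDI mass spectrometry, positive linear mode.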

Cathepsin B [20] = target: T1, Cathepsin B; test: Inhibition of human liver cathepsin B using Z-RR-para-nitroanilide as substrate assessed as first-order inactivation rate constant by Kitz-Wilson plot analysis
How it was run: (§4)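 Cathepsin B (175 nM, pH 6.0 phosphate, DTT/EDTA, 30 °C, 5% DMSO) inactivated at 25, 50, 75, 100 and 150 µM inhibitor; residual activity with 3 mM Z-RR-pNA at intervals. kobs from single-exponential fit of activity vs time at each concentration; Ki and ki from Kitz–Wilson analysis.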

Cathepsin B [21] = target: T1, Cathepsin B; test: Inhibition of human liver cathepsin B using Z-RR-para-nitroanilide as substrate assessed as reversible equilibrium binding constant by Kitz-Wilson plot analysis; how it was run: as §4
Cathepsin B [22] = target: T1, Cathepsin B; test: Inhibition of human liver cathepsin B using Z-RR-para-nitroanilide as substrate in presence of leupeptin
How it was run: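 Active-site protection: cathepsin B inactivation (175 nM, pH 6.0 phosphate buffer with DTT/EDTA, 30 °C, 5% DMSO) run in presence of leupeptin (40 nM); residual activity measured with 3 mM Z-RR-pNA at 405 nm.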

Cathepsin B [23] = target: T1, Cathepsin B; test: Irreversible inhibition of human liver cathepsin B using Z-RR-para-nitroanilide as substrate measured after dilution of compound-inactivated enzyme complex
Cathepsin B [24] = target: T1, Cathepsin B; test: Time dependent inhibition of human liver cathepsin B using Z-RR-para-nitroanilide as substrate; how it was run: as §3
Homo sapiens [25] = species: Homo sapiens; test: Selectivity ratio of Kinact for human liver cathepsin B to Kinact for human cathepsin D
Homo sapiens [26] = species: Homo sapiens; test: Selectivity ratio of Kinact for human liver cathepsin B to Kinact for human cathepsin S
Homo sapiens [27] = species: Homo sapiens; test: Selectivity ratio of Kinact for human liver cathepsin B to Kinact for human cathepsin F

Cathepsin S (Homo sapiens), sequence (P25774 115-331 limits assumed): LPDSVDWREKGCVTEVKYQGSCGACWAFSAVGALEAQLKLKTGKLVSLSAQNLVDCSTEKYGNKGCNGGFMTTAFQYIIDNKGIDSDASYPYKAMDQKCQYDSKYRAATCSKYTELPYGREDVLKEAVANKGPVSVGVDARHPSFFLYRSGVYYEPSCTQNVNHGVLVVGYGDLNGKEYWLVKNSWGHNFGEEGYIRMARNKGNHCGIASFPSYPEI
Cathepsin D (Homo sapiens), sequence (P07339 65-162 limits assumed): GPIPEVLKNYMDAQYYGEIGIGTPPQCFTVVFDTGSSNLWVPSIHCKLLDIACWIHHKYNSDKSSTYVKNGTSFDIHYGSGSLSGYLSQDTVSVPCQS
Cathepsin D (Homo sapiens), sequence (P07339 169-412 limits assumed): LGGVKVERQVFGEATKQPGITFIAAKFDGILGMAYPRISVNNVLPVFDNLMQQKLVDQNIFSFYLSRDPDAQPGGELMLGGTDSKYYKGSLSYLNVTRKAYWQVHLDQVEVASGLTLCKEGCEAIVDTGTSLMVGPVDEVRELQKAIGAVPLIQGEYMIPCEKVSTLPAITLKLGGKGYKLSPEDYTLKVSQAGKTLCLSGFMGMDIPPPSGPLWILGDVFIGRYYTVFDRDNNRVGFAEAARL

O=S(=O)(c1ccc(OC(F)(F)F)cc1)C1CO1 (stereo not given)
inhibition (Cathepsin B [1]): 30%

O=S(=O)(c1ccc(Cl)cc1)C1CO1 (stereo not given)
inhibition (Cathepsin B [1]): 44%

O=S(=O)(CC1CS1)c1ccccc1 (stereo not given)
inhibition (Cathepsin B [1]): inactive

Cc1ccc(C)c(S(=O)(=O)C2CO2)c1 (stereo not given)
inhibition (Cathepsin B [1]): 42%

O=S(=O)(c1ccc2ccccc2c1)C1CO1 (stereo not given)
inhibition (Cathepsin B [1]): 18%

O=S(=O)(c1cc(Cl)cc(Cl)c1)C1CO1 (stereo not given)
inhibition (Cathepsin B [1]): 50%

Cc1cccc(S(=O)(=O)C2CO2)c1 (stereo not given)
inhibition (Cathepsin B [1]): 40%

CC(=O)N[C@@H](CC(C)C)C(=O)N[C@@H](CC(C)C)C(=O)N[C@H](C=O)CCCNC(=N)N [LEUPEPTIN]
pKi (Cathepsin B [2]): 8.30

CCc1ccccc1S(=O)(=O)C1CO1 (stereo not given)
inhibition (MDA-MB-231 [3]): Dose-dependent effect
inhibition [4]: Active
inhibition (Cathepsin B [5]): Active
inhibition (MDA-MB-231 [6]): Active
inhibition [7]: Dose-dependent effect
inhibition (Cathepsin B [8]): Dose-dependent effect
inhibition (Cathepsin B [9]): Dose-dependent effect
half-life at 2500 µM [10]: 3.6 h
inhibition (Cathepsin B [11]): Active
inhibition [12]: inactive
inhibition (Trypsin (Homo sapiens)): inactive
inhibition [13]: inactive
Kinact [14]: 1.08 M⁻¹ s⁻¹
Kinact [15]: 19.9 M⁻¹ s⁻¹
Kinact [16]: 21.7 M⁻¹ s⁻¹
Kinact (Cathepsin B [17]): 40.7 M⁻¹ s⁻¹
inhibition (Cathepsin B [18]): Active
inhibition (Cathepsin B [19]): Active
Kinact (Cathepsin B [20]): 0.21 min⁻¹
pKi (Cathepsin B [21]): 4.07
inhibition (Cathepsin B [22]): inactive
inhibition (Cathepsin B [23]): Active
inhibition (Cathepsin B [24]): Active
inhibition (Cathepsin B [1]): > 98%
Selectivity ratio (Homo sapiens [25]): 38
Selectivity ratio (Homo sapiens [26]): 1.9
Selectivity ratio (Homo sapiens [27]): 1.9

O=S(=O)(CC1CO1)c1ccccc1 (stereo not given)
inhibition (Cathepsin B [1]): inactive

CCCC1OC1S(=O)(=O)c1ccccc1 (stereo not given)
inhibition (Cathepsin B [1]): inactive

COc1cccc(S(=O)(=O)C2CO2)c1 (stereo not given)
inhibition (Cathepsin B [1]): 35%

COc1ccc(OC)c(S(=O)(=O)C2CO2)c1 (stereo not given)
inhibition (Cathepsin B [1]): 25%

O=S(=O)(c1ccccc1)C1OC1c1ccc(F)cc1 (stereo not given)
inhibition (Cathepsin B [1]): inactive
